From PubChem
Hits are enriched below; roughly 1.2% of the tested compounds scored in any of these assays.
CAL PDZ FP-1: blocks peptide binding to human CAL PDZ domain | purified CAL PDZ, TMR-peptide fluorescence polarization, 1 h | inhibition, % at 20 µM | 330,000 tested, 0.02% active | AID 504414;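 active = highest replicate inhibition of at least 40%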;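 note: plate controls were DMSO neutral control wells for no effect and unlabeled competitor peptide control wells for full effect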
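Material – purified CerCALP PDZ construct · Detection – FP readout, S and P plane fluorescence · Measure – percent inhibition from loss of millipolarization · Controls – unlabelled peptide for full inhibition, DMSO wells as neutral · Probe or stimulus – TMR-labelled reporter peptide T*-PRC34 bound in PDZ groove · Times – 1 h at RT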
CAL PDZ FP-2: inhibitors of human CAL PDZ peptide binding. purified CAL PDZ, TMR-peptide fluorescence polarization, 1 h. inhibition, % at 24.9 µM. 300,000 tested, 0.92% active;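 active = mean inhibition of at least 30% with at least half of replicates also reaching 30%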;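 note: 0% = DMSO neutral control and 100% = excess unlabeled competitor peptide PRC23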
ARNT-TACC3 inh: disruptors of human ARNT/TACC3 interaction. Q9Y6A5. AlphaScreen His-ARNT PAS-B/GST-TACC3 binding, luminescence; TACC3 fragment carries E629A point mutation. inhibition, % at 9.99 µM. 390,000 tested, 0.66% active;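 active = mean inhibition of replicates at least 50% and at least half of replicates each reaching 50%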;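 note: 0% = complete ARNT plus TACC3 wells and 100% = ARNT alone without TACC3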
CaV13 ICDI inh: Disruptors of the CACNA1D IQ motif to Ca2+-dependent inactivation inhibitor domain association, primary screening, Förster resonance energy transfer in intact living …; AID 743397; HEK cells, CFP/YFP FRET ICDI-IQ, plate reader, 10 min; percent FRET-ratio fall versus neutral wells; 340,000 tested, 0.098% active; inhibition, % at 12.3 µM;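 active = mean replicate inhibition of at least 30% and at least 1% of replicates passing that level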;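 note: 0% = median of the neutral control wells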
* hit, by the source's call; · = not tested or not shown; + = active, no number.

SMILES	CAL PDZ FP-1	CAL PDZ FP-2	ARNT-TACC3 inh	CaV13 ICDI inh
C[C@H](CO)N1C[C@H](C)[C@@H](CN(C)S(=O)(=O)c2cn(C)cn2)Oc2c(NC(=O)NC3CCCCC3)cccc2C1=O	·	·	-1	·
C[C@H]1CN([C@@H](C)CO)C(=O)c2c(c3ccccc3n2C)-c2ccccc2CO[C@@H]1CN(C)C(=O)[C@H]1CCCN1C	·	·	4	·
COC(=O)C[C@@H]1CC[C@H]2[C@H](COc3ccc(NC(=O)c4ccc(F)cc4)cc3C(=O)N2C)O1	·	·	-8	·
CC(C(=O)N1CCN(Cc2ccccc2)CC1)c1ccc([N+](=O)[O-])cc1 (stereo not drawn)	-1	-4	-4	-5
Cc1cccc(C)c1NC(=O)CSc1nnc(-c2ccco2)c(-c2ccco2)n1	0	2	57*	·
C[C@@H]1CN([C@H](C)CO)C(=O)Cc2cc(NC(=O)Nc3ccc(F)cc3)ccc2O[C@@H]1CN(C)Cc1ccc(Cl)c(Cl)c1	·	·	4	·
Cc1cccc(NC(=O)NNC(=O)c2ccccn2)c1	1	-3	48*	-4
CCCn1nc(C(=O)Nc2nc(-c3ccccn3)cs2)c2ccccc2c1=O	-2	-2	50*	-4
COc1ccc2ccccc2c1/C=N/O	-1	36*	-6	-6
COc1ccccc1OCCOc1ccc(/C=C2\C(=N)N3N=C(S(C)(=O)=O)SC3=NC2=O)cc1	-5	-12	4	-18
Cc1ccc(S(=O)(=O)N2CCN(C(=O)CN3C(=O)NC(C)(c4ccc5ccccc5c4)C3=O)CC2)cc1 (stereo not drawn)	-2	73*	-5	-2
COc1ccc(NC(=S)Nc2ccc(S(=O)(=O)N3CCOCC3)cc2)c(OC)c1	-1	2	-1	-6
O=C1C(C=NCc2ccccn2)=C(O)c2ccccc21	-3	0	66*	-8
COc1ccc(-c2ccc3c(c2)O[C@@H](CN(C)C(C)=O)[C@@H](C)CN([C@H](C)CO)S3(=O)=O)cc1	·	·	0	·
COc1cc(NCCCNC(C)C)c2nccc(C)c2c1	1	·	77*	-15
CCOC(=O)C1=C(C)NC(C)=C(C(=O)OCC)C1c1cn(-c2ccccc2)nc1-c1ccco1	1	-1	62*	-3
COc1ccc(N(CC(=O)N2CCCCCC2)S(=O)(=O)c2ccc(OC)c(OC)c2)cc1	-1	51*	-2	-4
Cc1cccc(Nc2nc(N3CCN(C)CC3)nc(N)c2[N+](=O)[O-])c1	-2	36*	-7	-5
Cc1ccc(-c2n[nH]c(=O)c3ccccc23)cc1S(=O)(=O)NCC1CCCO1 (stereo not drawn)	-2	·	2	-3
Cc1oc(/N=C/c2ccc(O)cc2O)c(C#N)c1C	-1	0	·	+
COc1ccc(N(C(=O)c2snc(C(N)=O)c2N)C(C(=O)NCc2ccccc2)c2ccc(O)cc2)cc1 (stereo not drawn)	0	51*	4	-3
CCNC(=O)NC(=O)c1csc([N+](=O)[O-])c1	-1	41*	1	-17
Cc1nnc(SCC(=O)c2ccc(S(=O)(=O)N3CCOCC3)cc2)n1-c1ccccc1	1	73*	-32	-6
COc1ccc(CCN(C)C(=O)C2CCN(Cc3ccccc3)CC2)cc1OC	-4	-1	-1	2
O=[N+]([O-])c1cc(CN2CCN(c3ccccc3)CC2)c(O)c2ncccc12	-1	-3	8	-6
SMILES	CAL PDZ FP-1	CAL PDZ FP-2	ARNT-TACC3 inh	CaV13 ICDI inh
C[C@@H]1CN([C@@H](C)CO)C(=O)c2cc(NC(=O)Nc3ccccc3)ccc2O[C@@H]1CN(C)Cc1ccc(-c2ccccc2)cc1	·	·	3	·
CC(C)C(=O)Nc1ccc2c(c1)C(=O)N(C)[C@H]1CC[C@H](CC(=O)NCc3ccc(F)cc3)O[C@@H]1CO2	·	·	-12	·
C[C@@H]1CN([C@@H](C)CO)C(=O)c2cccc(NC(=O)C3CC3)c2O[C@@H]1CN(C)C(=O)NC1CCCCC1	·	·	-2	·
O=C(CSc1nc2c(sc3ccccc32)c(=O)n1Cc1ccco1)NCC1CCCO1 (stereo not drawn)	-1	-5	-11	-6
COc1ccc(C(=O)NCC(=O)NCc2ccncc2)cc1	-3	124*	-3	-11
CC(C)c1cccc(O)c(=O)c1	0	-3	-25	·
